In ChEMBL document CHEMBL1139454, “NMR structural characterization of peptide inhibitors bound to the Hepatitis C virus NS3 protease: design of a new P2 substituent” (J Med Chem, 2004):
Non-standard residues stand in square brackets, D forms with d. Residues, ends and D or L forms follow the SMILES beside them. Nva = CCC[C@H](N)C(=O)O

Tested on: not listed separately
Assay: Inhibitory activity against hepatitis C virus (NS3 protease
Set-up: species or system Hepacivirus hominis
Outline: (§1)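 Genotype 1b NS3–NS4A heterodimer at 1.5 nM, incubated 45 min at 23 °C with serially diluted inhibitor and 5 μM internally quenched fluorogenic substrate anthranilyl-DDIVPAbu[C(O)-O]-AMY(3-NO₂)TW-OH. Buffer was 50 mM Tris-HCl pH 8.0, 0.25 M sodium citrate, 0.01% n-dodecyl-β-D-maltoside, 1 mM TCEP. Stopped with 1 M MES pH 5.8; product fluorescence read at ex 320/em 405 nm. IC50 from Hill-model nonlinear fit of % inhibition.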
Work on `CCC[C@H](NC(=O)[C@@H]1CCCN1C(=O)[C@@H](NC(=O)[C@@H](NC(=O)[C@H](CC(=O)O)NC(=O)[C@H](CC(=O)O)NC(C)=O)[C@@H](C)CC)C(C)C)C(=O)O` (Ac-DDIVP[Nva]-OH) yielded an IC50 of 150 µM.

Biological target: NS3 (Hepatitis C virus, UniProt A3EZJ3)
Sequence (A3EZJ3 whole entry): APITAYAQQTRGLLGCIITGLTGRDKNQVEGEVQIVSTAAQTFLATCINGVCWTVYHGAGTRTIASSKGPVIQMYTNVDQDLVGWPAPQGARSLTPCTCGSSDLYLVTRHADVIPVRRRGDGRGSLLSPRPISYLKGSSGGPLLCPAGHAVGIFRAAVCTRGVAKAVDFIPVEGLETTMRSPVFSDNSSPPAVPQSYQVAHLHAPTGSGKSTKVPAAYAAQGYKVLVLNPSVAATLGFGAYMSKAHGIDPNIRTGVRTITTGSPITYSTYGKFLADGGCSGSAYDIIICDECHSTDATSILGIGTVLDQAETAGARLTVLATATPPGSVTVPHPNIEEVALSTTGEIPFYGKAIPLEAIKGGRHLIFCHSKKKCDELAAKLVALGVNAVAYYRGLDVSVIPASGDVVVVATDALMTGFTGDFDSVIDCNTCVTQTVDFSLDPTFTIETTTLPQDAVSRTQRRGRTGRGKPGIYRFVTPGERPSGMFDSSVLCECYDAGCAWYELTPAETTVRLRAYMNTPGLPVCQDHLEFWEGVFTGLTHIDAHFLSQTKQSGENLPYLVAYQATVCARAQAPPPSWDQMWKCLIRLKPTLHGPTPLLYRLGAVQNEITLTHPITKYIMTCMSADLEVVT
Assay: Inhibitory activity against hepatitis C virus NS3 protease
Set-up: species or system Hepacivirus hominis
Outline: as §1
Work on `CC(=O)N[C@H](C(=O)N[C@H](C(=O)N1CC(Oc2cccc(Br)c2)CC1C(=O)NC1(C(=O)O)CC1)C(C)C)C1CCCCC1` (single isomer, unassigned) yielded an IC50 of 52 µM.
For `CC(=O)N[C@H](C(=O)N[C@H](C(=O)N1CC(Oc2cccc(-c3ccccc3)c2)CC1C(=O)NC1(C(=O)O)CC1)C(C)C)C1CCCCC1` (single isomer, unassigned), the IC50 was 6.2 µM.
`C=CC1C[C@]1(NC(=O)[C@@H]1C[C@@H](Oc2cc(-c3ccccc3)nc3ccccc23)CN1C(=O)[C@@H](NC(C)=O)C(C)C)C(=O)O` (some centres not stated) showed an IC50 of 3 µM.
Molecule `CC(=O)N[C@H](C(=O)N[C@H](C(=O)N1CC(OCc2cccc3ccccc23)CC1C(=O)NC1(C(=O)O)CC1)C(C)C)C1CCCCC1` (single isomer, unassigned) has an IC50 of 4 µM.
Molecule `CC(=O)N[C@H](C(=O)N[C@H](C(=O)N1CC(Oc2ccnc3cc(C(F)(F)F)ccc23)CC1C(=O)NC1(C(=O)O)CC1)C(C)C)C1CCCCC1` (single isomer, unassigned) has an IC50 of 8 µM.
`CC(=O)N[C@H](C(=O)N[C@H](C(=O)N1CC(Oc2cc(-c3ccccc3)nc3ccccc23)CC1C(=O)NC1(C(=O)O)CC1)C(C)C)C1CCCCC1` (single isomer, unassigned) gave an IC50 of 0.37 µM.
With `C=C[C@@H]1C[C@]1(NC(=O)C1CC(Oc2cccc(-c3ccccc3)c2)CN1C(=O)[C@@H](NC(=O)[C@@H](NC(C)=O)C1CCCCC1)C(C)C)C(=O)O` (single isomer, unassigned) the IC50 was 0.12 µM.
Molecule `CC(=O)N[C@H](C(=O)N[C@H](C(=O)N1CC(Oc2cccc(-c3cccc([N+](=O)[O-])c3)c2)CC1C(=O)NC1(C(=O)O)CC1)C(C)C)C1CCCCC1` (single isomer, unassigned) has an IC50 of 4 µM.
In the case of `C=C[C@@H]1C[C@]1(NC(=O)C1CC(Oc2ccnc3ccccc23)CN1C(=O)[C@@H](NC(=O)[C@@H](NC(C)=O)C1CCCCC1)C(C)C)C(=O)O` (single isomer, unassigned), the IC50 is reported as 0.11 µM.
Work on `C=C[C@@H]1C[C@]1(NC(=O)C1CC(Oc2cc(-c3ccccc3)nc3ccccc23)CN1C(=O)[C@@H](NC(=O)[C@@H](NC(C)=O)C1CCCCC1)C(C)C)C(=O)O` (single isomer, unassigned) yielded an IC50 of 0.013 µM.
`CC(=O)N[C@H](C(=O)N[C@H](C(=O)N1CC(Oc2ccnc3ccccc23)CC1C(=O)NC1(C(=O)O)CC1)C(C)C)C1CCCCC1` (single isomer, unassigned) showed an IC50 of 2.2 µM.
